Compound activity from PubChem.
The full list was thinned out, with hits kept by preference.
HUVEC prolif 384 = inhibitors of human endothelial cell proliferation | HUVEC proliferation, CellTiter-Glo luminescence, 72 h; hits give low values | viability, % at 10 µM (by protocol) | hit rate 1.1% among 86,000 | AID 648;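 active means viability at or below 30%; inactive means viability above 30%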;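 further: 100% = median luminescence of DMSO-only cell control wells on each plate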
bCat KO growth = beta-catenin-lacking colon tumor cell growth suppression; HCT116 beta-catenin knockout viability, CellTiter-Glo, 60 h; hits give low values; viability, % at 10 µM; hit rate 1.5% among 140,000; AID 818;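 active means viability at or under a set limit, the compound median less 4 SD, cut at about 6% in these data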;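 further: 0% = Hyamine 1622 control at 20 µM and 100% = untreated cell control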
Fibroblast inh = blocks proliferation of human lung fibroblasts; viability, % at 10 µM; LL 47 human lung fibroblast viability, ATP luminescence; hits give low values; hit rate 1.1% among 85,000;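 active means viability at or below 50% in the single dose screen; inactive means viability above 50%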;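 further: compound exposure lasted 72 h before the ATP readout; 100% = median luminescence of untreated cell-only wells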
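Material: human LL 47 lung fibroblast cells; quantity: 1,150 cells/well; medium: IMEM plus 15% FBS; doses: 0.1% DMSO in all compound wells; timing: overnight attachment after seeding, then 72 h compound exposure at 37 °C; detection: CellTiter-Glo luminescence; measure: % viability of median cell-only signal; controls: cell-only wells, no compound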
H69AR growth 86K = blocks growth of human H69AR lung tumor cells | H69AR lung tumor viability, ATP luminescence, 72 h; hits give low values | viability, % at 10 µM | hit rate 6% among 85,000 | AID 598;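 active means viability at or below 40%; inactive means viability above 40%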;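 further: multidrug resistant small cell line overexpressing MRP-1 efflux transporter; 100% = mean luminescence of untreated control wells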
PTEN del growth = suppresses growth of cells with PTEN deletion | HCT116 PTEN-null viability, CellTiter-Glo, 60 h; hits give low values | viability, % at 10 µM | hit rate 1.2% among 140,000 | AID 827;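 active means viability at or below a set limit, 4 SD under the median of all tested compounds, cut at about 3.7% in these data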;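 further: PTEN knockout HCT116 line with beta catenin targeted HCT116 as companion control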
Active calls of the source: *.

Results for CN(C)c1ccc(CNc2ccc3c(c2)ncn3C)cc1 ?
HUVEC prolif 384: 91; bCat KO growth: 83; Fibroblast inh: 95; H69AR growth 86K: 5.2*; PTEN del growth: 91

Results for Cc1ccc(S(=O)(=O)CCC(=O)N2CCN(c3ccc(Cl)cc3)CC2)cc1 ?
HUVEC prolif 384: 118; bCat KO growth: 52; Fibroblast inh: 100; H69AR growth 86K: 78; PTEN del growth: 71

How did COc1ccc(C(=O)/C=C/c2ccc(OC)c(Cn3nnc4ccccc43)c2)cc1 do in these assays?
bCat KO growth: 6.0*; PTEN del growth: 5

Results for O=C(CCn1c(=O)oc2ccccc21)N1CCN(c2ccccc2Cl)CC1 ?
HUVEC prolif 384: 62; bCat KO growth: 30; Fibroblast inh: 66; H69AR growth 86K: 18*; PTEN del growth: 30

How did O=C(CS(=O)c1ccc(C(F)(F)F)cc1[N+](=O)[O-])Oc1ccccc1 (stereo not drawn) do in these assays?
HUVEC prolif 384: 25*; bCat KO growth: 90; Fibroblast inh: 44*; H69AR growth 86K: 3.1*; PTEN del growth: 84

What do the screens show for `CC(C)c1ccc(N(CC(=O)Nc2ccc(S(=O)(=O)N3CCOCC3)cc2)S(C)(=O)=O)cc1`?
HUVEC prolif 384: 86; bCat KO growth: 96; Fibroblast inh: 93; H69AR growth 86K: 30*; PTEN del growth: 84

Results for COCCn1c(C)cc(C(=O)CSc2nc3ccccc3s2)c1C ?
bCat KO growth: 78; PTEN del growth: 83

Results for Cc1cccc(N2CCN(c3nc4ccc(Cl)cc4n4cnnc34)CC2)c1C ?
HUVEC prolif 384: 14*; bCat KO growth: 0.8*; Fibroblast inh: 29*; H69AR growth 86K: 2.1*; PTEN del growth: 1.0*

Results for S=c1[nH]nc(COc2ccc(Cl)cc2)n1C1CCCCC1 ?
HUVEC prolif 384: 89; bCat KO growth: 90; Fibroblast inh: 88; H69AR growth 86K: 64; PTEN del growth: 90

How did Cc1cc(NC(=O)CC(C)(C)C)nc2c1c(=O)oc1ccccc12 do in these assays?
HUVEC prolif 384: 87; bCat KO growth: 87; Fibroblast inh: 88; H69AR growth 86K: 56; PTEN del growth: 84

What do the screens show for `O=C(/C(=C/c1ccc(Cl)cc1)c1nc2ccccc2[nH]1)c1cccs1`?
bCat KO growth: 1.9*; PTEN del growth: 1.9*

How did COc1ccccc1-c1nnc(Nc2nc3c(OC)cccc3s2)o1 do in these assays?
bCat KO growth: 5.1*; PTEN del growth: 8

Results for O=C(CNC1CCCCCC1)Nc1ccc(N2CCCC2)cc1 ?
bCat KO growth: 66; PTEN del growth: 63

What do the screens show for `CNC(=O)COC(=O)/C=C/c1c(C)nn(-c2ccccc2)c1C`?
bCat KO growth: 77; PTEN del growth: 91

How did CCCc1cc2c(cc1NC(=O)c1ccc(C)cc1)OCO2 do in these assays?
bCat KO growth: 96

How did Cc1cc(Nc2nc3ccccc3nc2Cl)n(-c2ccccc2)n1 do in these assays?
HUVEC prolif 384: 47; bCat KO growth: 21; Fibroblast inh: 78; H69AR growth 86K: 36*; PTEN del growth: 15

Results for COC(=O)C(NC(=O)c1ccc(Cl)cc1)(Nc1nc(C)cs1)C(F)(F)F (stereo not drawn) ?
HUVEC prolif 384: 98; bCat KO growth: 98; Fibroblast inh: 100; H69AR growth 86K: 89; PTEN del growth: 91

What do the screens show for `CCOC(=O)c1[nH]c(C)c(C(=O)c2cc(F)ccc2F)c1C`?
HUVEC prolif 384: 50; bCat KO growth: 14; Fibroblast inh: 57; H69AR growth 86K: 30*; PTEN del growth: 13

Results for COc1ccc(N2CCN(Cc3cc(=O)oc4cc(C)c(Cl)cc34)CC2)cc1 ?
HUVEC prolif 384: 91; bCat KO growth: 90; Fibroblast inh: 80; H69AR growth 86K: 24*; PTEN del growth: 94

Results for CCOC(=O)c1c(NC(=O)COc2cccc3c2CCN(C)C3=O)sc2c1CCC2 ?
bCat KO growth: 15; PTEN del growth: 19

How did CC1=CCC(/C=N\Nc2nnc3c(n2)[nH]c2ccccc23)CC1 (stereo not drawn) do in these assays?
bCat KO growth: 88; PTEN del growth: 96

What do the screens show for `CCC(Sc1nc2n[nH]c(C)c2c(=N)n1-c1ccc(C)c(Cl)c1)C(=O)N1CCOCC1` (stereo not drawn)?
HUVEC prolif 384: 58; bCat KO growth: 75; Fibroblast inh: 75; H69AR growth 86K: 26*; PTEN del growth: 72

What do the screens show for `CCCNC(=O)COC(=O)c1[nH]c(C)c(C(=O)OCC)c1C`?
HUVEC prolif 384: 101; bCat KO growth: 77; Fibroblast inh: 100; H69AR growth 86K: 95; PTEN del growth: 93
